{"source": "ChEMBL document CHEMBL1123113", "about": "“\"Reverse\" and \"symmetrical\" analogues of actinomycin D: metabolic activation and in vitro and in vivo tumor growth inhibitory activities” (J Med Chem, 1985)", "key": {"[1]": {"species": "Rattus norvegicus", "assay": "Compound tested for adrenochrome formation in rat hepatic mycrosomal incubation", "assay_type": "functional", "in_short": "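Adrenochrome assay for superoxide: epinephrine in 0.01 N HCl plus 300 µg of phenobarbital-induced rat liver microsomes at 37 °C. NADPH 0.4 mM was added to the sample side 1 min later, and the rate was read at 480 nm (ε 4.02 mM−1 cm−1). Drugs were at ≤100 µM, made in 150 mM KCl–50 mM Tris, pH 7.4. Percent stimulation is over basal rate, in triplicate.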"}, "[2]": {"species": "Mus musculus", "assay": "Dose providing an increase in the life span of 45% over control in P388 tumor bearing mice", "assay_type": "functional", "conditions": "read-out: MED", "in_short": "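MED is the ip dose in mg/kg, given on days 1, 5 and 9 starting 1 day after implantation, that gives a 45% increase in life span over control in P388-bearing mice. It was derived from plotted log-dose response data.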"}, "[3]": {"species": "Rattus norvegicus", "assay": "Compound tested for NADPH oxidation in rat hepatic mycrosomal incubation", "assay_type": "functional", "in_short": "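Phenobarbital-induced male Sprague-Dawley rat liver microsomes were placed in both cuvettes, without epinephrine. NADPH 0.4 mM was added to the sample side only, and absorbance was read at 340 nm. Percent stimulation = (drug rate − basal)/basal × 100. Values are the average ± standard errors of triplicates.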"}, "[4]": {"system": "Mus musculus", "assay": "Antitumor activity against B16 melanoma in terms of median survival time of mice at an optimal dose of 250 ug/kg administered ip", "assay_type": "functional"}, "[5]": {"system": "Mus musculus", "assay": "In vivo antitumor activity was determined against B16 melanoma mice as number of mice survived after administration of 250 ug/Kg dose of compound; Value represented as no of survivors/ treated = 2/9", "assay_type": "functional"}, "[6]": {"system": "Mus musculus", "assay": "Antitumor activity against P388 leukemia cells in terms of percentage increase in life span in mice at an optimal dose of 300 ug/kg administered ip", "assay_type": "functional"}, "[7]": {"system": "P388", "assay": "(§1) Inhibition of DNA synthesis was measured as the concentration required to cause 50% reduction (in 1h) in methyl [3H]thymidine incorporation into acid precipitable material using P388 cells", "assay_type": "functional", "conditions": "Mus musculus, read-out: ID50 (the source's name)", "in_short": "(§2)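 P388 cells were exposed for 1 h. IC50 (µM) was taken as 50% reduction of methyl-[3H]thymidine (DNA) or 2-[14C]uridine (RNA) incorporation into acid-precipitable material. The ratio is IC50 DNA divided by IC50 RNA.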"}, "[8]": {"assay": "Therapeutic index ([…]) value of the compound", "conditions": "read-out: TI", "in_short": "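MED is the dose giving a 45% increase in life span over control in male BDF1 mice implanted ip with 10^6 P388 cells and treated ip on days 1, 5 and 9. MTD is the 21-day LD10 in tumor-free male BDF1 mice (18–22 g), dosed ip on the same days. Both values come from plotted log-dose response data.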"}, "[9]": {"system": "P388", "assay": "(§3) Inhibition of RNA synthesis was measured as the concentration required to cause 50% reduction (in 1h) in 2-[14C]uridine incorporation into acid precipitable material using P388 cells", "assay_type": "functional", "conditions": "Mus musculus, P388, 1 h; read-out: ID50 (the source's name)"}, "[10]": {"system": "CCRF-CEM", "assay": "Inhibitory dose required for the inhibition of human lymphoblastic leukemia cells(CCRF-CEM)", "assay_type": "functional", "conditions": "read-out: ID50 (the source's name)"}, "[11]": {"species": "Mus musculus", "assay": "Antitumor activity against B16 melanoma in terms of percentage increase in life span in mice after 65 days", "assay_type": "functional"}, "[12]": {"assay": "Minimum tolerated dose is the lethal dose for 10% normal mice for deaths during 21 days", "assay_type": "ADME, organism-based", "conditions": "mouse, in vivo", "in_short": "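Tumor-free male BDF1 mice (18–22 g) received a broad dose range ip in 5% dimethyl sulfoxide-saline on days 1, 5 and 9. Deaths were recorded over 21 days. The LD10 (dose killing 10% of animals) was calculated from a plot of log-dose vs. percent mortality.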"}, "[13]": {"system": "Mus musculus", "assay": "In vivo antitumor activity was determined against P388 leukemia mice as number of mice survived after administration of 300 ug/Kg dose of compound; Value represented as no of survivors/ treated = 0/8", "assay_type": "functional"}, "[14]": {"system": "Mus musculus", "assay": "Antitumor activity against P388 leukemia cells in terms of median survival time of mice at an optimal dose of 300 ug/kg administered ip", "assay_type": "functional"}, "[15]": {"system": "P388", "assay": "as §3", "assay_type": "functional, cell-based", "conditions": "Mus musculus, P388, 1 h"}, "[16]": {"system": "P388", "assay": "as §1", "assay_type": "functional, cell-based", "conditions": "Mus musculus", "in_short": "as §2"}, "[17]": {"assay": "Therapeutic index (MTD/MED) value of the compound", "conditions": "read-out: TI"}, "[18]": {"system": "P388", "assay": "as §1", "assay_type": "functional, cell-based", "conditions": "Mus musculus", "remark": "listed apart in the source"}, "[19]": {"system": "Mus musculus", "assay": "Antitumor activity against P388 leukemia cells in terms of median survival time of mice at an optimal dose of 1000 ug/kg administered ip", "assay_type": "functional"}, "[20]": {"system": "Mus musculus", "assay": "Antitumor activity against P388 leukemia cells in terms of percentage increase in life span in mice at an optimal dose of 1000 ug/kg administered ip", "assay_type": "functional"}, "[21]": {"system": "Mus musculus", "assay": "In vivo antitumor activity was determined against B16 melanoma mice as number of mice survived after administration of 900 ug/Kg dose of compound; Value represented as no of survivors/ treated = 2/9"}, "[22]": {"system": "Mus musculus", "assay": "In vivo antitumor activity was determined against P388 leukemia mice as number of mice survived after administration of 1000 ug/Kg dose of compound; Value represented as no of survivors/ treated = 2/8", "assay_type": "functional"}, "[23]": {"system": "Mus musculus", "assay": "Antitumor activity against B16 melanoma in terms of median survival time of mice at an optimal dose of 900 ug/kg administered ip", "assay_type": "functional"}, "[24]": {"system": "Mus musculus", "assay": "Antitumor activity against B16 melanoma in terms of percentage increase in life span in mice at an optimal dose of 900 ug/kg administered ip", "assay_type": "functional"}, "[25]": {"system": "Mus musculus", "assay": "In vivo antitumor activity was determined against P388 (adriamycin sensitive tumors) as number of mice survived after administration of 0.3-1.8 mg/kg, ip dose of compound; Value represented as no of survivors/ treated = 4/8", "assay_type": "functional"}}, "note": "Values joined by “and” are separate entries in the source; they are usually repeats but may differ in a detail not shown here. Equal values may be shown once.", "data": [{"smiles": "Cc1c2oc3c(C)ccc(C(=O)N[C@@H]4C(=O)N[C@H](C(C)C)C(=O)N5CCC[C@H]5C(=O)NCC(=O)N[C@@H](C(C)C)C(=O)O[C@@H]4C)c3nc-2c(C(=O)N[C@@H]2C(=O)N[C@H](C(C)C)C(=O)N3CCC[C@H]3C(=O)NCC(=O)N[C@@H](C(C)C)C(=O)O[C@@H]2C)c(N)c1=O", "note": "[ACTINOMYCITIN]", "values": [{"measurement": "adrenochrome formation", "setting": "[1]", "result": "2.11 nM min-1 (mg of protein)-1 and 2.29 nM min-1 (mg of protein)-1"}, {"measurement": "minimal effective dose", "setting": "[2]", "result": 0.0625, "unit": "mg/kg"}, {"measurement": "NADPH oxidation", "setting": "[3]", "result": "9.11 nM min-1 (mg of protein)-1 and 10.01 nM min-1 (mg of protein)-1"}, {"measurement": "MST", "setting": "[4]", "result": 43, "unit": "range"}, {"measurement": "Survivors", "setting": "[5]", "result": 2}, {"measurement": "ILS at 0.3 mg/kg", "setting": "[6]", "result": 136, "unit": "%"}, {"measurement": "IC50", "setting": "[7]", "result": 1.12, "unit": "nM"}, {"measurement": "selectivity ratio", "setting": "[8]", "result": 4}, {"measurement": "IC50", "setting": "[9]", "result": 0.05, "unit": "nM"}, {"measurement": "IC50", "setting": "[10]", "result": 50, "unit": "nM"}, {"measurement": "ILS", "setting": "[11]", "result": 48, "unit": "%"}, {"measurement": "MTD at 504 h", "setting": "[12]", "result": 0.25, "unit": "mg/kg"}, {"measurement": "Survivors", "setting": "[13]", "result": 0}, {"measurement": "MST", "setting": "[14]", "result": 26, "unit": "days"}]}, {"smiles": "Cc1c2oc3c(C)c(O)c(N)c(C(=O)N[C@@H]4C(=O)N[C@H](C(C)C)C(=O)N5CCC[C@H]5C(=O)N(C)CC(=O)N(C)[C@@H](C(C)C)C(=O)O[C@@H]4C)c3nc-2c(C(=O)N[C@@H]2C(=O)N[C@H](C(C)C)C(=O)N3CCC[C@H]3C(=O)N(C)CC(=O)N(C)[C@@H](C(C)C)C(=O)O[C@@H]2C)c(N)c1=O", "values": [{"measurement": "IC50", "setting": "[15]", "result": 1150, "unit": "nM"}, {"measurement": "IC50", "setting": "[16]", "result": 1110, "unit": "nM"}, {"measurement": "selectivity ratio", "setting": "[17]", "result": 96}, {"measurement": "MTD at 504 h", "setting": "[12]", "result": 2.4, "unit": "mg/kg"}]}, {"smiles": "Cc1nc2c(C(=O)N[C@@H]3C(=O)N[C@H](C(C)C)C(=O)N4CCC[C@H]4C(=O)N(C)CC(=O)N(C)[C@@H](C(C)C)C(=O)O[C@@H]3C)c3nc4c(C(=O)N[C@@H]5C(=O)N[C@H](C(C)C)C(=O)N6CCC[C@H]6C(=O)N(C)CC(=O)N(C)[C@@H](C(C)C)C(=O)O[C@@H]5C)c(N)c(=O)c(C)c-4oc3c(C)c2o1", "values": [{"measurement": "IC50", "setting": "[18]", "result": 1010, "unit": "nM"}, {"measurement": "IC50", "setting": "[15]", "result": 90, "unit": "nM"}]}, {"smiles": "Cc1c2oc3c(C)c4oc(-c5ccccc5)nc4c(C(=O)N[C@@H]4C(=O)N[C@H](C(C)C)C(=O)N5CCC[C@H]5C(=O)N(C)CC(=O)N(C)[C@@H](C(C)C)C(=O)O[C@@H]4C)c3nc-2c(C(=O)N[C@@H]2C(=O)N[C@H](C(C)C)C(=O)N3CCC[C@H]3C(=O)N(C)CC(=O)N(C)[C@@H](C(C)C)C(=O)O[C@@H]2C)cc1=O", "values": [{"measurement": "MST", "setting": "[19]", "result": 31.5, "unit": "days"}, {"measurement": "minimal effective dose", "setting": "[2]", "result": 0.2, "unit": "mg/kg"}, {"measurement": "ILS (Sur)", "setting": "[20]", "result": 186, "unit": "%"}, {"measurement": "Survivors", "setting": "[21]", "result": 2}, {"measurement": "Survivors", "setting": "[22]", "result": 2}, {"measurement": "IC50", "setting": "[10]", "result": 500, "unit": "nM"}, {"measurement": "MST", "setting": "[23]", "result": 45, "unit": "days"}, {"measurement": "ILS at 0.9 mg/kg", "setting": "[24]", "result": 55, "unit": "%"}, {"measurement": "Survivors", "setting": "[25]", "result": 4}]}]}
